Experimental findings from ChEMBL document CHEMBL1124052, “New inhibitors of human renin that contain novel Leu-Val replacements. Examination of the P1 site” (J Med Chem, 1988) are described below.

Non-standard residues stand in square brackets, D forms with d. Residues, ends and D or L forms follow the SMILES beside them. *: point of attachment. hCha = N[C@@H](CCC1CCCCC1)C(=O)O; Cha = N[C@@H](CC1CCCCC1)C(=O)O; Chg = N[C@H](C(=O)O)C1CCCCC1; Boc = CC(C)(C)OC(=O)*

Usually inhibition stands for how much of the control response was suppressed. A low value points to little suppression. As a reminder, the IC50 is the point on the concentration scale where inhibition reaches its midpoint. A low value points to higher potency.

For one test, the target named is T1, Renin (Homo sapiens) (UniProt P00797).
T1 sequence (whole entry): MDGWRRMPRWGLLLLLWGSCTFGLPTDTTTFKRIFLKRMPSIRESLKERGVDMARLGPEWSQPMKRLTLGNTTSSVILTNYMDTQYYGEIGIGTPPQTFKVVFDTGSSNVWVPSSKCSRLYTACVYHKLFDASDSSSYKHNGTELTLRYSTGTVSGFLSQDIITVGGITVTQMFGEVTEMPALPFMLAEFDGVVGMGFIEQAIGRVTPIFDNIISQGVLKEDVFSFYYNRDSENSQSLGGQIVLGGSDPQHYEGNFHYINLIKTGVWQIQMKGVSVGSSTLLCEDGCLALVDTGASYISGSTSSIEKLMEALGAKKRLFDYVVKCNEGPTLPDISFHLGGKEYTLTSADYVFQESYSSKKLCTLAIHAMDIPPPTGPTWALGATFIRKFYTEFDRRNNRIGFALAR
The test can be described thus: Inhibitory activity against human renal renin at pH 6 at concentration 10E-5 M.
Conditions: not given
As to `CC(C)SC[C@H](O)[C@H](CCC1CCCCC1)NC(=O)[C@H](C)NC(=O)[C@H](Cc1ccccc1)NC(=O)OC(C)(C)C`, the inhibition stood at 45%.

The next test concerns the target T1, Renin (Homo sapiens). The test can be described thus: (§1) Inhibition of human renal renin at pH 6. The settings on record: concentration not given here. The method, boiled down: (§2)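 Purified human renal renin (0.24 mGU) was incubated with pure human angiotensinogen (0.21 µM final) in 0.135 M maleate pH 6.0 with 3 mM EDTA, 1.4 mM PMSF, 0.44% BSA and 1% DMSO. At least three inhibitor levels bracketing the IC50 were preincubated with renin for 5.0 min at 37 °C, then reacted 10.0 min. The reaction was stopped by freezing, angiotensin I was measured by RIA, and the IC50 was taken by regression of percent inhibition.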
In the case of `CC(C)SC[C@H](O)[C@@H](NC(=O)[C@H](Cc1c[nH]cn1)NC(=O)[C@H](Cc1ccccc1)NC(=O)OC(C)(C)C)C(c1ccccc1)c1ccccc1`, the inhibition was 3%.

`CC(C)SC[C@H](O)[C@@H](NC(=O)[C@H](C)NC(=O)[C@H](Cc1ccccc1)NC(=O)OC(C)(C)C)C(c1ccccc1)c1ccccc1` showed an inhibition of 11%.

`Cc1cc(C)c(C[C@H](NC(=O)[C@H](C)NC(=O)[C@H](Cc2ccccc2)NC(=O)OC(C)(C)C)[C@@H](O)CSC(C)C)c(C)c1` showed an inhibition of 5%.

The target of the next test is T2, Renin (Homo sapiens, UniProt P00797).
T2 sequence (P00797 whole entry): T1 sequence (whole entry)
The test is described as §1.
Conditions: not given
The method, boiled down:
as §2
`CC(C)SC[C@H](O)[C@@H](NC(=O)[C@H](C)NC(=O)[C@H](Cc1ccccc1)NC(=O)OC(C)(C)C)C1CCCCC1` came in with a concentration for half-maximal inhibition (IC50) of 1500 nM.

For the compound `CC(C)SC[C@H](O)[C@H](CCC1CCCCC1)NC(=O)[C@H](Cc1c[nH]cn1)NC(=O)[C@H](Cc1ccccc1)NC(=O)OC(C)(C)C`, the IC50 came out at 1500 nM. This counts as single-digit micromolar.

Compound `C[C@H](NC(=O)[C@H](Cc1ccccc1)NC(=O)OC(C)(C)C)C(=O)N[C@H](C=O)C(C1CCCCC1)C1CCCCC1` had a half-inhibitory concentration (IC50) of 40000 nM. Against the preceding compound, the IC50 is about 27-fold higher.

`CC(C)SC[C@H](O)[C@H](CC1CCCCC1)NC(=O)[C@H](C)NC(=O)[C@H](Cc1ccccc1)NC(=O)OC(C)(C)C` displayed a half-maximal inhibitory concentration (IC50) of 9 nM.

As for `CC(C)SC[C@H](O)[C@H](Cc1ccccc1)NC(=O)[C@H](Cc1cnc[nH]1)NC(=O)[C@H](Cc1ccccc1)NC(=O)OC(C)(C)C`, half-maximal inhibition (IC50) required 19 nM.

`C[C@H](NC(=O)[C@H](Cc1ccccc1)NC(=O)OC(C)(C)C)C(=O)N[C@H](C=O)CC12CC3CC(CC(C3)C1)C2`: the IC50 is 35000 nM.

The compound `CC(C)SC[C@H](O)[C@@H](NC(=O)[C@H](Cc1cnc[nH]1)NC(=O)[C@H](Cc1ccccc1)NC(=O)OC(C)(C)C)C1CCCCC1` registered an IC50 of 150 nM.

The compound `C[C@H](NC(=O)[C@H](Cc1ccccc1)NC(=O)OC(C)(C)C)C(=O)N[C@H](C=O)C1CCCCC1` (Boc-Phe-Ala-[Chg]-aldehyde) registered a 50% inhibitory concentration (IC50) of 1000 nM.

The compound `CC(C)C[C@@H](C=O)NC(=O)[C@H](C)NC(=O)[C@H](Cc1ccccc1)NC(=O)OC(C)(C)C` (Boc-Phe-Ala-Leu-aldehyde) came in with an IC50 of 20000 nM. This IC50 lies about 20-fold higher than the previous one.

As to `C[C@H](NC(=O)[C@H](Cc1ccccc1)NC(=O)OC(C)(C)C)C(=O)N[C@H](C=O)CCC1CCCCC1` (Boc-Phe-Ala-[hCha]-aldehyde), the midpoint of inhibition, the IC50, lay at 55000 nM.

Compound `C[C@H](NC(=O)[C@H](Cc1ccccc1)NC(=O)OC(C)(C)C)C(=O)N[C@H](C=O)CC1CCCCC1` (Boc-Phe-Ala-[Cha]-aldehyde) gave a 50% inhibitory concentration (IC50) of 460 nM.

In the case of `CC(C)SC[C@H](O)[C@H](Cc1ccccc1)NC(=O)[C@H](C)NC(=O)[C@H](Cc1ccccc1)NC(=O)OC(C)(C)C`, the IC50 is 170 nM.

As for `CC(C)SC[C@H](O)[C@H](CC12CC3CC(CC(C3)C1)C2)NC(=O)[C@H](Cc1c[nH]cn1)NC(=O)[C@H](Cc1ccccc1)NC(=O)OC(C)(C)C`, half-maximal inhibition (IC50) required 2500 nM.

For the compound `CC(C)C[C@H](NC(=O)[C@H](Cc1cnc[nH]1)NC(=O)[C@H](Cc1ccccc1)NC(=O)OC(C)(C)C)[C@@H](O)CSC(C)C`, the half-inhibitory concentration (IC50) is 81 nM. Against the preceding compound, the IC50 is about 31-fold lower.
